From ChEMBL document CHEMBL1828605, “Synthesis, antiviral activity, cytotoxicity and cellular pharmacology of l-3'-azido-2',3'-dideoxypurine nucleosides” (Eur J Med Chem, 2011) come the findings set out here.

The structures appear in SMILES notation. pEC50, pIC50, pKd: −log10 of the molar value.

Data set [1] concerns the target Human immunodeficiency virus type 1 reverse transcriptase (Human immunodeficiency virus 1, UniProt Q72547). As to the kind of experiment: Binding affinity to HIV1 reverse transcriptase assessed as L-3'-azido-NTP incorporation in nascent DNA.
Data set [2] can be described thus: Cytotoxicity against human HepAD38 cells. In kind it is cell-based.
In data set [3] the test system is Hepatitis B virus. As to the kind of experiment: Antiviral activity against Hepatitis B virus infected in human HepAD38 assessed as reduction of viral DNA level on day 7 by quantitative-PCR assay analysis. It is filed as functional, organism-based.
Data set [4] concerns Vero. As to the kind of experiment: Cytotoxicity against african green monkey Vero cells after 3 days by hemocytometry. It is filed as cell-based. The conditions noted are these: Chlorocebus sabaeus, 72 h.
Data set [5] concerns PBMC. Put plainly: Cytotoxicity against phytohemagglutininin-stimulated human PBMC after 6 days by trypan blue exclusion assay. It is filed as cell-based. Particulars: 144 h.
For data set [6], the system named is CCRF-CEM. As to the kind of experiment: Cytotoxicity against human CEM cells after 6 days by trypan blue exclusion assay. The conditions noted are these: 144 h. In kind it is cell-based.
Data set [7] has as its target Human immunodeficiency virus type 1 reverse transcriptase (Human immunodeficiency virus 1) (UniProt Q72547). Put plainly: Ratio Kpol to Kd for wild type HIV 1 reverse transcriptase. Summed up:
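Pre-steady-state single-turnover incorporation by purified WT HIV-1 RT (200 nM, final), pre-incubated with 20 nM T/P substrate, then mixed with nucleotide at varying concentrations plus metal ions. Reaction at 37 °C in 50 mM Tris-HCl pH 7.5, 50 mM KCl, 10 mM MgCl₂. Aliquots quenched in gel loading buffer at 1-60 min. 20mer→21mer conversion quantified on gel. k_obs from burst fit, k_pol and K_d from hyperbolic fit, efficiency taken as k_pol/K_d.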

Data set [8] shares this target. As to the kind of experiment: Selectivity ratio of Kpol to Kd for dATP to Kpol to Kd for compound at HIV1 reverse transcriptase.
Data set [9] relates to Human immunodeficiency virus 1. Put plainly: Antiviral activity against HIV1 LAV1 infected in phytohemagglutininin-stimulated human PBMC assessed as RT level after 6 days by microdilution plate assay. It is filed as functional, organism-based.
Data set [10] has as its target Human immunodeficiency virus type 1 reverse transcriptase (Human immunodeficiency virus 1) (UniProt Q72547). Put plainly: Selectivity ratio of Kpol to Kd for dCTP to Kpol to Kd for compound at HIV1 reverse transcriptase.
Data set [11] deals with PBMC. Put plainly: Drug metabolism in human phytohemagglutininin-stimulated human PBMC assessed as 30-azido-20,30-dideoxy-b-L-adenosine diphosphate level per 10^6 cells at 50 uM after 4 hrs by LC-MS/MS analysis. It is filed as ADME, cell-based. Summed up: (§1)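 PHA-activated human PBM cells incubated with nucleoside at 50 μM for 4 h at 37 °C, then PBS-washed. Intracellular nucleoside and nucleotide metabolites were extracted with 60% ice-cold methanol, dried, redissolved in HPLC mobile phase, and quantified by LC-MS/MS.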

Data set [12] relates to PBMC. As to the kind of experiment: Drug metabolism in human phytohemagglutininin-stimulated human PBMC assessed as 30-azido-20,30-dideoxy-b-L-adenosine triphosphate level per 10^6 cells at 50 uM after 4 hrs by LC-MS/MS analysis. In kind it is ADME, cell-based. In short, it runs like this: as §1
In data set [13] the test system is PBMC. Put plainly: Drug metabolism in human phytohemagglutininin-stimulated human PBMC assessed as 30-azido-20,30-dideoxy-b-L-adenosine monophosphate level per 10^6 cells at 50 uM after 4 hrs by LC-MS/MS analysis. It is filed as ADME, cell-based. In short, it runs like this:
as §1

The subject of data set [14] is PBMC. As to the kind of experiment: Drug metabolism in human phytohemagglutininin-stimulated human PBMC assessed as 30-azido-20,30-dideoxy-b-L-adenosine level per 10^6 cells at 50 uM after 4 hrs by LC-MS/MS analysis. In kind it is ADME, cell-based. In short, it runs like this:
as §1

Data set [15] deals with PBMC. Put plainly: Drug metabolism in human phytohemagglutininin-stimulated human PBMC assessed as 9-(3-azido-2,3-dideoxy-b-L-ribofuranosyl)-2-amino-6-chloropurine triphosphate level per 10^6 cells at 50 uM after 4 hrs by LC-MS/MS analysis. In kind it is ADME, cell-based. In short, it runs like this:
as §1

For data set [16], the system named is PBMC. Put plainly: Drug metabolism in human phytohemagglutininin-stimulated human PBMC assessed as 9-(3-azido-2,3-dideoxy-b-L-ribofuranosyl)-2-amino-6-chloropurine level per 10^6 cells at 50 uM after 4 hrs by LC-MS/MS analysis. It is filed as ADME, cell-based. Summed up: as §1
Data set [17] has as its system PBMC. Put plainly: Drug metabolism in human phytohemagglutininin-stimulated human PBMC assessed as 9-(3-azido-2,3-dideoxy-b-L-ribofuranosyl)-2-amino-6-chloropurine diphosphate level per 10^6 cells at 50 uM after 4 hrs by LC-MS/MS analysis. It is filed as ADME, cell-based. In short, it runs like this: as §1
In data set [18] the test system is PBMC. As to the kind of experiment: Drug metabolism in human phytohemagglutininin-stimulated human PBMC assessed as compound level per 10^6 cells at 50 uM after 4 hrs by LC-MS/MS analysis. It is filed as ADME, cell-based.
Data set [19] relates to PBMC. As to the kind of experiment: Drug metabolism in human phytohemagglutininin-stimulated human PBMC assessed as 9-(3-azido-2,3-dideoxy-b-L-ribofuranosyl)-2-amino-6-chloropurine monophosphate level per 10^6 cells at 50 uM after 4 hrs by LC-MS/MS analysis. It is filed as ADME, cell-based. Summed up: as §1
Where [20] appears, read: Hepatitis B virus, HePAD38, 168 h.
The mark [21] stands for this setting: Human immunodeficiency virus 1, LAV1, 144 h.

With `[N-]=[N+]=N[C@@H]1C[C@@H](n2cnc3c(O)nc(N)nc32)O[C@H]1COP(=O)(O)OP(=O)(O)OP(=O)(O)O`, in [1], the pKd (usually the Kd on a negative log10 scale, so that one unit is a factor of ten) was 6.64.

As for `Nc1ccn([C@@H]2CS[C@H](CO)O2)c(=O)n1` [LAMIVUDINE], the Activity entry in [2] is listed as “Non-toxic”. In [3] (setting [20]), the pEC50 (usually the negative decadic logarithm of the EC50, by convention in mol/L) was 7.22. The pIC50 in data set [4], in [5] and in data set [6] was less than 4.00 each time.

As to `Cc1cn([C@H]2C[C@H](N=[N+]=[N-])[C@@H](CO[P@](=O)(O)O[P@](=O)(O)OP(=O)(O)O)O2)c(=O)[nH]c1=O` (single isomer, unassigned) [ZIDOVUDINE TRIPHOSPHATE], the pKd in data set [1] was 4.26.

On to `Cc1cn([C@H]2C[C@H](N=[N+]=[N-])[C@@H](CO)O2)c(=O)[nH]c1=O` (stereo in doubt) [ZIDOVUDINE], for which the pEC50 in [3] was less than 5.00.

`[N-]=[N+]=N[C@@H]1C[C@@H](n2cnc3c(N)ncnc32)O[C@H]1COP(=O)(O)OP(=O)(O)OP(=O)(O)O`: in data set [7], the Ratio was determined as 0.023 µM⁻¹ min⁻¹. Also, in data set [8], the Selectivity ratio was 19800. Further, the pKd in data set [1] was 4.82.

Take `CCOC(=O)[C@H](C)NP(=O)(OC[C@@H]1O[C@H](n2cnc3c(N)nc(N)nc32)C[C@H]1N=[N+]=[N-])Oc1ccccc1` (stereo not given in full): in data set [2], the Activity entry is “Non-toxic”. Further, the results for the pEC50 in [3] (setting [20]) and in [9] (setting [21]) were less than 4.00 and 4.80, respectively. For the same compound, the pIC50 in [4], in data set [5] and in [6] was less than 4.00 throughout. For the same compound, the EC90 (in general, the point of the concentration-response curve where the effect stands at 90%) in [9] (setting [21]) was more than 100 µM.

On to `Nc1ncnc2c1ncn2[C@H]1C[C@H](O)[C@@H](COP(=O)(O)OP(=O)(O)OP(=O)(O)O)O1`, for which the Ratio in data set [7] was found to be 455 µM⁻¹ min⁻¹.

With `Nc1ccn([C@@H]2CS[C@H](COP(=O)(O)OP(=O)(O)OP(=O)(O)O)O2)c(=O)n1` [LAMIVUDINE TRIPHOSPHATE], the Ratio in data set [7] came out at 5.46 µM⁻¹ min⁻¹. For the same compound, the Selectivity ratio in data set [10] worked out at 11.9. In addition, the pKd in [1] was 6.89.

For `CCOC(=O)[C@H](C)NP(=O)(OC[C@@H]1O[C@H](n2cnc3c(Cl)ncnc32)C[C@H]1N=[N+]=[N-])Oc1ccccc1` (stereo not given in full), the Activity entry in [2] is “Non-toxic”. In addition, the pEC50 in [3] (setting [20]) is less than 4.00; in [9] (setting [21]), 4.78. For the same compound, the pIC50 (commonly the IC50 on a negative log10 scale, so that one unit is a factor of ten) in [4] is less than 4.00; in data set [5], 4.16; in data set [6], 5.24. Besides, the EC90 in [9] (setting [21]) was 83.1 µM.

As to `CCOC(=O)[C@H](C)NP(=O)(OC[C@@H]1O[C@H](n2cnc3c(N)ncnc32)C[C@H]1N=[N+]=[N-])Oc1ccccc1` (stereo not given in full), the Activity entry in [2] was “Non-toxic”; in [11], 1200 fmol; in [12] it was 7400 fmol; in data set [13] it was 4200 fmol; in [14], 7500 fmol. Moreover, the pEC50 in data set [3] (setting [20]) was less than 4.00; in data set [9] (setting [21]) it was 5.85. Besides, the pIC50 in data set [4], in data set [5] and in [6] was less than 4.00 in each case. The EC90 in data set [9] (setting [21]) is 15.6 µM.

On to `[N-]=[N+]=N[C@@H]1C[C@@H](n2cnc3c(N)nc(N)nc32)O[C@H]1COP(=O)(O)OP(=O)(O)OP(=O)(O)O`, for which, in data set [7], the Ratio amounted to 0.062 µM⁻¹ min⁻¹. For the same compound, in data set [8], the Selectivity ratio is 7340. Besides, the pKd in data set [1] was 5.64.

For the compound `Cc1cn([C@H]2C[C@H](N=[N+]=[N-])[C@@H](CO)O2)c(=O)[nH]c1=O` (stereo in doubt; 27) [ZIDOVUDINE], the Activity entry in data set [2] is “Non-toxic”. The pEC50 in [3] and in data set [9] was less than 4.00 each time. In addition, the EC90 in data set [9] is more than 100 µM.

`CCOC(=O)[C@H](C)NP(=O)(OC[C@@H]1O[C@H](n2cnc3c(Cl)nc(N)nc32)C[C@H]1N=[N+]=[N-])Oc1ccccc1` (stereo not given in full): the Activity entry in data set [2] is reported as “Non-toxic”; in [15], 10 fmol; in [16] it was 49 fmol; in data set [17], 190 fmol; in [18], 12 fmol; in [19] it was 430 fmol. Moreover, the pEC50 was less than 4.00 in [3] (setting [20]) and 4.78 in [9] (setting [21]). The results for the pIC50 in data set [4], in data set [5] and in data set [6] were less than 4.00, 4.15 and 4.64, respectively. Besides, the EC90 in data set [9] (setting [21]) amounted to 55.9 µM.

For `CCOC(=O)[C@H](C)NP(=O)(OC[C@@H]1O[C@H](n2cc(C)c(=O)[nH]c2=O)C[C@H]1N=[N+]=[N-])Oc1ccccc1` (stereo not given in full), the Activity entry in data set [2] is listed as “Non-toxic”. The pEC50 in data set [3] (setting [20]) and in data set [9] (setting [21]) was less than 4.00 throughout. Besides, the pIC50 in data set [4], in [5] and in data set [6] was less than 4.00 in each case. The EC90 in [9] (setting [21]) was more than 100 µM.

For the compound `CCOC(=O)[C@H](C)NP(=O)(OC[C@@H]1O[C@H](n2cnc3c(O)nc(N)nc32)C[C@H]1N=[N+]=[N-])Oc1ccccc1` (stereo not given in full), the Activity result in [2] is reported as “Non-toxic”. The pEC50 in [3] (setting [20]) and in data set [9] (setting [21]) was less than 4.00 in each case. In addition, the pIC50 in data set [4], in data set [5] and in [6] was less than 4.00 each time. The EC90 in data set [9] (setting [21]) was more than 100 µM.

Consider `Nc1ccn([C@H]2C[C@H](O)[C@@H](CO)O2)c(=O)n1` [DOXECITINE], for which the Ratio in [7] was determined as 65 µM⁻¹ min⁻¹. In addition, the pKd in data set [1] was 5.96.
